Results reported in ChEMBL document CHEMBL1155843, “Selective alkylation of beta(II)-tubulin and thioredoxin-1 by structurally related subsets of aryl chloroethylureas leading to either anti-microtubules or redox modulating agents” (2008).
The source made the active and inactive calls. No cut-off for these calls is given here.

Tests used:
MCF7 [1] = experiment: Antiproliferative activity against human MCF7 cells after 48 hrs by sulforhodamine B method; assay type: functional; conditions: MCF7, 48 h
Method in brief: (§1)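 Seeding per well: 5 × 10³ HT-29 cells, or 3.5 × 10³ M21 or MCF-7 cells. Drugs were dissolved fresh in DMSO and serially diluted in medium (final range 100 to 0.3), with DMSO held at 0.12%. Cells were exposed for 48 h, fixed with cold TCA (10% final, 1 h, 4 °C) and stained with 0.1% SRB for 15 min. Dye was solubilized in 10 mM Tris and read at A585. Day-0 OD was subtracted, inhibition was calculated against DMSO cells, and n ≥ 3.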

M21 [2] = experiment: Antiproliferative activity against human M21 cells after 48 hrs by sulforhodamine B method; assay type: functional; conditions: M21, 48 h; method in brief: as §1
HT-29 = experiment: Antiproliferative activity against human HT29 cells after 48 hrs by sulforhodamine B method; assay type: functional; conditions: HT-29, 48 h; method in brief: as §1
MCF7 [3] = experiment: Cell cycle arrest in human MCF7 cells assessed as accumulation at G0/G1 phase at 2 times GI50 after 24 hrs by flow cytometry; assay type: functional
Method in brief: (§2)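 Cells were trypsinized, PBS-washed, fixed in ice-cold ethanol, and stained with propidium iodide plus RNase for 30 min at room temperature. G0/G1, S and G2/M fractions were measured by flow cytometry.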

MCF7 [4] = experiment: Cell cycle arrest in human MCF7 cells assessed as accumulation at S phase at 2 times GI50 after 24 hrs by flow cytometry; assay type: functional; method in brief: as §2
MCF7 [5] = experiment: Cell cycle arrest in human MCF7 cells assessed as accumulation at G2/M phase at 2 times GI50 after 24 hrs by flow cytometry; assay type: functional; method in brief: as §2
M21 [6] = experiment: Induction of beta2-tubulin alkylation in human M21 cells at 2 times GI50 after 24 hrs by Western blot analysis; assay type: cell-based
Method in brief: (§3)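 Floating and adherent cells were pooled and lysed in boiled Laemmli buffer; protein was measured by Lowry. 20 µg per lane ran on 10% SDS-PAGE and was blotted with anti-βII-tubulin (1:500), HRP anti-mouse (1:2500) and ECL. Alkylation was scored as a faster-migrating βII-tubulin band.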

M21 [7] = experiment: Induction of beta2-tubulin alkylation in human M21 cells at 2 times GI50 after 48 hrs by Western blot analysis; assay type: cell-based; method in brief: as §3
M21 [8] = experiment: Inhibition of nuclear translocation of thioredoxin-1 from cytosol in human M21 cells at 2 times GI50 after 16 hrs by immunocytofluorescence; assay type: functional, cell-based
Method in brief: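 Cells were fixed in 3.7% formaldehyde (20 min), permeabilized with 0.1% saponin and blocked with 3% BSA. Staining used anti-Trx-1 monoclonal (1:200, 2 h, 37 °C) and Alexa-488 anti-mouse IgG (1:1000, 1 h). Trx-1 cytosol/nucleus localization was read by confocal immunofluorescence.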

M21 [9] = experiment: Induction of beta2-tubulin alkylation in human M21 cells at 2 times GI50 by Western blot analysis; assay type: cell-based; method in brief: as §3
M21 [10] = experiment: Stimulation of nuclear translocation of thioredoxin-1 from cytosol in human M21 cells at 25 µM after 16 hrs by immunocytofluorescence

Structure (SMILES)	GI50 (MCF7 [1]) [µM]	GI50 (M21 [2]) [nM]	GI50 (HT-29) [nM]	Activity (MCF7 [3]) [%]	Activity (MCF7 [4]) [%]	Activity (MCF7 [5]) [%]	Activity (M21 [6])	Activity (M21 [7])	Activity (M21 [8])	Activity (M21 [9])	Activity (M21 [10])
CC1(C)CCC(C)(C)c2cc(NC(=O)NCCCl)ccc21	4.2	2600	1300	6	20	74	Active	Active	inactive		
CCC(C)SSc1ncc[nH]1 (centres undefined) [PX-12]				29	13	58				inactive	Active
